SKKanGAS inh: S. pyogenes SKKanGAS growth inhibitors in kanamycin, primary screen, streptokinase expression inhibitor project, SKKanGAS strain, BacTiter-Glo luminescence | 1.3% of 300,000 active | inhibition, % at 7.5 µM | 6 h;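 active = mean replicate score, as percent of positive control median, at least 50; inconclusive = mean below 50 but one replicate at or above 50; inactive = mean and every replicate below 50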;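 also: strain carries kanamycin resistance gene driven by streptokinase promoter and grows in 40 µg/ml kanamycin; loss of luminescence reflects streptokinase promoter inhibition or plain growth inhibition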
Mdm2-MdmX inh: inhibitors of human Mdm2-MdmX association, primary screen, cell-based, luminescence, split luciferase, SaOS-2, uHTS | Protein Mdm4 (Homo sapiens) + E3 ubiquitin-protein ligase Mdm2 (Homo sapiens), … | SaOS-2 split-luciferase Mdm2/MdmX complementation | inhibition, % at 8 µM | 3% of 330,000 active | AID 485346, 2010;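 active = inhibition of at least 50% at 8 µM in the primary screen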
Target sequence (O15151 whole entry, looked up): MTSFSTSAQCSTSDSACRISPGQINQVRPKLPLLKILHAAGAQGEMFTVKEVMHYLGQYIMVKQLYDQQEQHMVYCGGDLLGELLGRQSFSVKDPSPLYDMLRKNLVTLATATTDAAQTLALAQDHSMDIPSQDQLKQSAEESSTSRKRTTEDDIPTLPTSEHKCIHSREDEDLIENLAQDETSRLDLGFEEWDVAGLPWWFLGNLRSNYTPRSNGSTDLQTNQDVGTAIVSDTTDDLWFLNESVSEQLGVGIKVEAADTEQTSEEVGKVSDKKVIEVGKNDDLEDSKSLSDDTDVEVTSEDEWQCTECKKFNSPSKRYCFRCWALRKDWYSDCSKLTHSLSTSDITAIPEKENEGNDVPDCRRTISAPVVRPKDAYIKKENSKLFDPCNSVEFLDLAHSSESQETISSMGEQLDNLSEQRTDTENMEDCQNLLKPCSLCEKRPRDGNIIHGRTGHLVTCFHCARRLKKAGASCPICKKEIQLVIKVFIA
Target sequence (Q00987 whole entry, looked up): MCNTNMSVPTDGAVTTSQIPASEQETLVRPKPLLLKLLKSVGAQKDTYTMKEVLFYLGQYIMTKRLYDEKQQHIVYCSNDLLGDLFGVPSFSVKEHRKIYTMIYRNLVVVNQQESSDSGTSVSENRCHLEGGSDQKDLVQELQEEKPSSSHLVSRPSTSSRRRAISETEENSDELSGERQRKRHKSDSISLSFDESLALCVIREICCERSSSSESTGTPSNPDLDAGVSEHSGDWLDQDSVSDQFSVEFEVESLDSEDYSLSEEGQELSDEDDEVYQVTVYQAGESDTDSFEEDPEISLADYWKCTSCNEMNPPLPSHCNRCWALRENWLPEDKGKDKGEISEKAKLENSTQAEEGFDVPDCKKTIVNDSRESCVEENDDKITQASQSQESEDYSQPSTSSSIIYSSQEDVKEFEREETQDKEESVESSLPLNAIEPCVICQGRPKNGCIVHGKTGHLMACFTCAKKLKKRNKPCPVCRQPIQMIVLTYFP
CSC inhib: cancer stem cell viability inhibitors, primary screen, luminescence | 1.1% of 300,000 active | AID 2717, 2010 | inhibition, % at 7.5 µM | cancer stem cell-like cells viability; in the data active = inhibition above about 75%; inconclusive = no clear call, values can overlap the other calls; tested in HMLE shEcad cells
Beta apoptosis: inhibitors of cytokine-induced beta cell apoptosis, primary screen, luminescence. 0.8% of 300,000 active. INS-1E cytokine-induced death, ATP luminescence, 48 h; percent of positive-control rescue, neutral wells zero. AID 435005, 2010. protection from apoptosis, % (test concentration not listed);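 active = Every replicate reaches about 75%, or at least half do and their mean reaches it too, limit read from the data; inconclusive = At least half of replicates reach the limit but their mean does not; inactive = Under half of replicates reach the limit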;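 also: higher means more ATP so stronger rescue from cytokine killing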
CHOP UPR activ: activators of apoptotic CHOP UPR arm, primary screen, cell-based, CHO-CHOP luciferase reporter, luminescence, uHTS; UPR activation; percent of tunicamycin response over DMSO baseline; 0.34% of 330,000 active; activation, % at 10 µM;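 active = at 10 µM dose, activation of 40% or more, normalized to positive control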
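System: CHO-CHOP luciferase reporter cell line | Buffer or medium: F12 medium containing 10% fetal bovine serum | Doses: One dose, 10 µM in 0.5% DMSO | Times: 6 h compound exposure at 37 °C after overnight seeding | Signal: Luciferase luminescence | Read-out: % activation vs tunicamycin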
UPR XBP1 act: activators of adaptive XBP1 UPR arm, primary screen, cell-based, CHO-XBP1 luciferase reporter, luminescence, uHTS; IRE1-XBP1 UPR activation; percent of tunicamycin response, DMSO as zero; activation, % at 20 µM; 0.33% of 330,000 active; AID 463104, 2010;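 active = versus positive control, 20 µM dose yields 30% or more activation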
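Assay system: IRE1-XBP1 luciferase reporter CHO line. Input: 1000 cells/well. Buffer or medium: F12 with 10% serum. Doses: 20 µM, 1% DMSO. Times: overnight seeding at 37 °C, 6 h compound treatment at 37 °C. Technique: Steady-Glo luciferase glow luminescence, 10 min after reagent addition.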
Mdm2 MdmX conf: Mdm2-MdmX complex disruptors, retested hits, confirmation, luminescence, single concentration | Mdm2-MdmX binding, luminescent assay | AID 489028, 2010 | shares compounds with Mdm2-MdmX inh | 55% of 10,000 active | inhibition, % at 8 µM; in the data active = inhibition above about 40%
FLuc counter: full-length luciferase signal inhibition, confirmation, counter-screen for Mdm2/MdmX interaction inhibitor project, cell-based, single concentration, SaOS-2; shares compounds with Mdm2-MdmX inh; SaOS-2 full-length luciferase counterscreen, luminescence; inhibition, % at 8 µM; 77% of 6,200 active; AID 504607, 2011;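 active = mean inhibition at 8 µM reaching about 37%, which flags the compound as non-specific, limit read from the data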;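 also: p53-null SaOS-2 cells with luciferase driven by a doxycycline-inducible promoter; compound on cells about two nights before reading with doxycycline added after day one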
Of the large screens only hits and unclear results are named; the others gave an inactive call (follow-up assays come after a bar, where shown). Most compounds without a hit are left out; they make up all but 4.8% or so of the library.

Cc1ccc(C(=O)N2CCC(n3nccc3NC(=O)C3CCOC3)CC2)cc1 (stereo unspecified)	none
COc1ccc(NC(=O)c2cc([N+](=O)[O-])ccc2O)cc1	SKKanGAS inh 74.3, Mdm2-MdmX inh 80.5, CSC inhib 82.3 | Mdm2 MdmX conf 76.0 | FLuc counter 52.9
O=C(COC(=O)c1ccc2c(c1)OCO2)NC1CCCCC1	none (no result: SKKanGAS inh)
COc1ccc(-c2nc(NC(=O)C3CC(=O)N(c4ccc5c(c4)OCCO5)C3)sc2C)cc1 (stereo unspecified)	SKKanGAS inh 55, Mdm2-MdmX inh 66 | Mdm2 MdmX conf 58 | FLuc counter 36
COc1ccccc1CNC(=O)c1cccc(S(=O)(=O)N(C)c2ccccc2)c1	none (no result: SKKanGAS inh)
CN(CC(=O)NC(=O)NC1CCCCC1)CC(=O)Nc1ccc(Cl)cc1	none (no result: SKKanGAS inh)
CCOc1ccc(-n2c(C)c(C(C)=O)c3cc(OC(C)=O)ccc32)cc1	Mdm2-MdmX inh 76 | Mdm2 MdmX conf 80 | FLuc counter 53
C=CCOc1ccccc1C(=O)/C=C1/C(=O)Nc2ccccc21	Mdm2-MdmX inh 78, CHOP UPR activ 152 | Mdm2 MdmX conf inactive
CC(=NCCc1c(C)[nH]c2ccc(C)cc12)C1=C(O)CC(c2ccccc2)CC1=O (stereo unspecified)	none
O=C(N/N=C/c1cc([N+](=O)[O-])ccc1O)c1cccc(NC(=O)c2cccc(Cl)c2)c1	SKKanGAS inh 77, Mdm2-MdmX inh 51, Beta apoptosis 81 | Mdm2 MdmX conf 50 | FLuc counter 41
CCOc1ccc(S(=O)(=O)NNS(=O)(=O)c2ccc(C)cc2C)cc1	none (no result: Beta apoptosis)
CCn1nc(C)cc1-c1nnc(SCC(=O)Nc2ccccc2)n1CCCOC	none
O=C(Nc1cccc([N+](=O)[O-])c1)c1cc2ccccc2cc1O	SKKanGAS inh 73.6, Mdm2-MdmX inh 93.3, CSC inhib 88.7, Beta apoptosis 100.1 | Mdm2 MdmX conf 74.8 | FLuc counter inactive
Cc1csc2c(N3CCN(C(=O)NC(C)(C)C)CC3)ncnc12	none
O=C(Nc1nc2ccccc2s1)C1CCN(S(=O)(=O)c2cc([N+](=O)[O-])ccc2Cl)CC1	Mdm2-MdmX inh 96, CSC inhib inconclusive, Beta apoptosis 81 | Mdm2 MdmX conf 87 | FLuc counter 38
COc1cc(NC(=O)c2cc(-c3cccs3)on2)cc(OC)c1OC	none (no result: Mdm2-MdmX inh, CSC inhib, Beta apoptosis, CHOP UPR activ, UPR XBP1 act)
CS(=O)(=O)N(CC(=O)N1CCc2ccccc2C1)c1ccc(Cl)cc1F	none (no result: Mdm2-MdmX inh, CHOP UPR activ, UPR XBP1 act)
CCC(CC)C1C(C#N)=C(N)Oc2n[nH]c(C)c21 (stereo unspecified)	Mdm2-MdmX inh 51.8 | Mdm2 MdmX conf inactive
CCOC(=O)N1CCN(S(=O)(=O)N2CCCC(C(=O)NCCc3ccc(C)cc3)C2)CC1 (stereo unspecified)	none
O=C(CN1C(=O)NC2(CCCCC2)C1=O)N1CCN(S(=O)(=O)c2ccc(F)c(F)c2F)CC1	none (no result: SKKanGAS inh, CSC inhib, Beta apoptosis)
Clc1cccc(Nc2ncnc3ccc(Br)cc23)c1	Mdm2-MdmX inh 74 | Mdm2 MdmX conf 43 | FLuc counter inactive
O=C(Nc1ccc(Cl)c(Cl)c1)Nc1ccc(Br)cc1F	Mdm2-MdmX inh 95.0, CSC inhib 92.4 (no result: Beta apoptosis) | Mdm2 MdmX conf 92.8 | FLuc counter inactive
CN1CCN(S(=O)(=O)c2cccc(C#N)c2)C(c2ccccc2)C1 (stereo unspecified)	none (no result: SKKanGAS inh, CSC inhib, Beta apoptosis)
CC(C)c1ccc(N(CCc2ccccn2)C(=O)C(C)(C)C)cc1	none
CCN1CCN(c2ccc(S(=O)(=O)N3CCCCC3)cc2NC(=O)c2ccc([N+](=O)[O-])o2)CC1	Mdm2-MdmX inh 53.5, Beta apoptosis 102.1 | Mdm2 MdmX conf inactive
CCOc1ccc(C(=O)N/N=C(\c2ccccc2)c2ccccn2)cc1	SKKanGAS inh 69, Mdm2-MdmX inh 71, Beta apoptosis 97 | Mdm2 MdmX conf 87 | FLuc counter inactive
O=C(O)c1ccc(N=NNc2cccc([N+](=O)[O-])c2)cc1	none
COC(=O)C(Cc1ccc(O)cc1)NC(=O)CCOc1ccc(OC)cc1 (stereo unspecified)	none
Cc1ccc(NC(=O)CN(C)C(=O)COc2ccccc2-c2ccccc2)cc1	none (no result: SKKanGAS inh)
O=C(NCc1ccco1)c1cccc2c1C(=O)c1ccc(/C=C/c3ccccc3)cc1S2(=O)=O	Mdm2-MdmX inh 53 (no result: SKKanGAS inh) | Mdm2 MdmX conf 47 | FLuc counter 69
O=C(NCc1ccccn1)c1cccc(S(=O)(=O)Nc2ccccc2Cl)c1	none (no result: SKKanGAS inh)
CCc1cc(=O)n2[nH]c(-c3ccccc3)c(-c3ccccc3)c2n1	Mdm2-MdmX inh 58 | Mdm2 MdmX conf 45 | FLuc counter 52
O=S(=O)(Nc1cc(F)ccc1F)c1cccc2nonc12	none
O=C(CSc1nc2ccccc2n1-c1ccccc1)Nc1ncc(Cl)cc1Cl	Mdm2-MdmX inh 88 | Mdm2 MdmX conf 81 | FLuc counter inactive
CCn1nc(C)cc1-c1nnc(Sc2ncc([N+](=O)[O-])s2)n1C	SKKanGAS inh 51, Mdm2-MdmX inh 96 (no result: CSC inhib, Beta apoptosis) | Mdm2 MdmX conf 97 | FLuc counter 51
O=C(Nc1ccc(NC(=O)c2ccc(Cl)c(S(=O)(=O)N3CCOCC3)c2)cc1)c1ccccc1	Mdm2-MdmX inh 57.6 | Mdm2 MdmX conf 44.6 | FLuc counter 48.4
Cc1ccn2c(=O)c(NC(=O)c3cccs3)c(C)nc2c1	none
COc1ccc(-c2csc3nc(-c4cccnc4)nc(N4CCC(C(N)=O)CC4)c23)cc1OC	none
COc1ccc(NC(=O)C2CCN(S(=O)(=O)c3ccc4c(c3)NC(=O)CO4)CC2)cc1	SKKanGAS inh inconclusive
COc1ccc(N(Cc2ccccc2)S(=O)(=O)c2cccc(C(=O)Nc3ccccn3)c2)cc1	Mdm2-MdmX inh 57 (no result: SKKanGAS inh, CSC inhib) | Mdm2 MdmX conf inactive
N#C/C(=C\C=C\c1ccccc1[N+](=O)[O-])c1nc(-c2ccc3c(c2)OCO3)cs1	Mdm2-MdmX inh 63 | Mdm2 MdmX conf inactive
Cn1c(N)c(C(=O)CCl)c(=O)n(Cc2ccccc2)c1=O	none
CN1C(=O)c2cccc3c(S(=O)(=O)NCc4ccco4)ccc1c23	none
COc1ccc(OC)c(COC(=O)c2cccc(S(=O)(=O)N3CCCCC3)c2)c1	none (no result: SKKanGAS inh)
Cc1ccccc1OCC(=O)Nc1ccccc1NC(=O)c1ccco1	none (no result: Beta apoptosis)
